The source made the active and inactive calls. No cut-off for these calls is given here.
Legend:
[1] = molecular target: T1, Ectonucleotide pyrophosphatase/phosphodiesterase family member 1 (Homo sapiens) (UniProt P22413); assay: Inhibition of human NPP1 using ATP as substrate at 100 uM after 20 mins by reversed-phase HPLC analysis
T1 sequence (whole entry): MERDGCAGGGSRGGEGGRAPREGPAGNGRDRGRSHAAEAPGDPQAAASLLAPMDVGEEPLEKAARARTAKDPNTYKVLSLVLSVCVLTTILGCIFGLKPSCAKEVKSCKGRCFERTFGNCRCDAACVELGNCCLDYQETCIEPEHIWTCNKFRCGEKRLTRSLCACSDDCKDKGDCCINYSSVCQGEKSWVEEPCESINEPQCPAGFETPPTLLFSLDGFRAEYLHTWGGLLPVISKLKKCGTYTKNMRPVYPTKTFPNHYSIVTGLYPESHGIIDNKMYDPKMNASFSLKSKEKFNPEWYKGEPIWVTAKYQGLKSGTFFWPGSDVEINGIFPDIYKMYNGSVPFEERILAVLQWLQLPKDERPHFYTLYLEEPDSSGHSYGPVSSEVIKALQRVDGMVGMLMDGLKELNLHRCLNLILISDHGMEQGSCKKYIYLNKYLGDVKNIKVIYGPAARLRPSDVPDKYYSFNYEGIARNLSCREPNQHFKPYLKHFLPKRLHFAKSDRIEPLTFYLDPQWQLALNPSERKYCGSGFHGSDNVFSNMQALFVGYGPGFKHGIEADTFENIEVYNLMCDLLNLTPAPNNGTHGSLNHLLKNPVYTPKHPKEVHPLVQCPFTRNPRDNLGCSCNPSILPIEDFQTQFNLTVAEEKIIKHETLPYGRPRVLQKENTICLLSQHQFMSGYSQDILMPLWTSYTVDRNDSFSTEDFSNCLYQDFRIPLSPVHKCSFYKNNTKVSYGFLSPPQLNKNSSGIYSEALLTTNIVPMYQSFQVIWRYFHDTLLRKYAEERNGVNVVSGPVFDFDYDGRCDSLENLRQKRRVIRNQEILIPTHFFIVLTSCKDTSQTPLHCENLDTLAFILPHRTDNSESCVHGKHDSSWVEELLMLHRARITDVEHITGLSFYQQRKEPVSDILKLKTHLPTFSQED

[2] = molecular target: T1, Ectonucleotide pyrophosphatase/phosphodiesterase family member 1 (Homo sapiens); assay: Inhibition of NPP1 in human HTB-85 cells using pNP-TMP as substrate at 100 uM after 20 mins […]; type: cell-based
Summary of the method: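 Assay on intact human osteocarcinoma HTB-85 (SaOS-2) cells as native NPP1 source, in 0.5 mL incubation mixture. pNP-TMP is added to 100 μM final with inhibitor at 100 μM. After 20 min, p-nitrophenol is read at 410 nm. Substrate alone is set as 100%. Three experiments in triplicate.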

[3] = molecular target: T2, Ectonucleoside triphosphate diphosphohydrolase 2 (Homo sapiens) (UniProt Q9Y5L3); assay: Inhibition of human NTPDase-2 using ATP as substrate assessed as inorganic phosphate release at 100 uM after 15 mins relative to control
T2 sequence (whole entry): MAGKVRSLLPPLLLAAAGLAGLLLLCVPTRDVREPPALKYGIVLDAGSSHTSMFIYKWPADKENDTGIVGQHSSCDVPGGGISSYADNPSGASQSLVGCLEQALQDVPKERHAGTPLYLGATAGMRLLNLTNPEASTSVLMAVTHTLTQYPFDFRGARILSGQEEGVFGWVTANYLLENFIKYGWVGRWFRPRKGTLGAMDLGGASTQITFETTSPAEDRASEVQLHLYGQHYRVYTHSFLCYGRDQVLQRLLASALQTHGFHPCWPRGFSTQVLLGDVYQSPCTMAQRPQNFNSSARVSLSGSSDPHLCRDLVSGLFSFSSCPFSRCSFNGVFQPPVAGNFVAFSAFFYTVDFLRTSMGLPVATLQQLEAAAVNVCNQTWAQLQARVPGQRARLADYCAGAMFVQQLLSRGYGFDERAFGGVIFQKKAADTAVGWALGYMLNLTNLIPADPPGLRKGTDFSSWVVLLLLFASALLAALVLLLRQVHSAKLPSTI
Summary of the method: (§1)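 Protein extracts are from COS-7 cells transiently transfected with human NTPDase1, 2, 3 or 8. Extract is preincubated for 3 min at 37 °C in Tris–Ringer buffer (pH 7.3). […] Three experiments in triplicate.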

[4] = molecular target: T3, Ectonucleoside triphosphate diphosphohydrolase 8 (Homo sapiens) (UniProt Q5MY95); assay: Inhibition of human NTPDase-8 using ATP as substrate assessed as inorganic phosphate release at 100 uM after 15 mins relative to control; summary of the method: as §1
T3 sequence (whole entry): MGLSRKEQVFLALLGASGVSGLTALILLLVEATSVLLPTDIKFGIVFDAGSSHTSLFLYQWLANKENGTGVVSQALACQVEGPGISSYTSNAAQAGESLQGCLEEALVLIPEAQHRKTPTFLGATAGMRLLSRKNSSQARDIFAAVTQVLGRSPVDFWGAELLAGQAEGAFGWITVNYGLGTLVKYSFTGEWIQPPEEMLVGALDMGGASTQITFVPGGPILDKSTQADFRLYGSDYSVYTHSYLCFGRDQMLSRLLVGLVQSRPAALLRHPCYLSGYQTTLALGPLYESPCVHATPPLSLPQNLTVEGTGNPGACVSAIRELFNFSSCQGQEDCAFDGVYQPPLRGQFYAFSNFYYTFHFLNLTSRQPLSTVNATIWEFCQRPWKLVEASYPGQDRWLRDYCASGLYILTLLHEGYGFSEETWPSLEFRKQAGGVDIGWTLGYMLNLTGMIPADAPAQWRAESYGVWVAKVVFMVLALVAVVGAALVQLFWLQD

[5] = molecular target: T4, P2Y purinoceptor 11 (Homo sapiens) (UniProt Q96G91); assay: Agonist activity at human P2Y11 receptor expressed in human 1321N1 cells assessed as increase of intracellular calcium level after 30 mins using fura-2 AM by fluorescence assay relative to ATP; type: functional, cell-based
T4 sequence (whole entry): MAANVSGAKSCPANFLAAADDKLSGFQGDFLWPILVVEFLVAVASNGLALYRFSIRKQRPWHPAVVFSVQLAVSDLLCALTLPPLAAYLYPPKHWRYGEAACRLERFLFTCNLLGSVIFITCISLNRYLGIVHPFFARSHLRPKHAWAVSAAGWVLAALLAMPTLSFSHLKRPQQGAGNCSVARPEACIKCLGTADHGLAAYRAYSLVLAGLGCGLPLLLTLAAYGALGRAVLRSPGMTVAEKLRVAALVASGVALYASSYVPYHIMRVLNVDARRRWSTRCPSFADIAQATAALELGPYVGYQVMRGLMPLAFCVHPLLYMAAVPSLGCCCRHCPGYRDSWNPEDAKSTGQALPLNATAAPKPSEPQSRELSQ

[6] = molecular target: T5, Ectonucleotide pyrophosphatase/phosphodiesterase family member 1 (Homo sapiens, UniProt P22413); assay: Mixed type inhibition of human NPP1 using pNP-TMP as substrate after 20 mins by Dixon and Cornish-Bowden method
T5 sequence (P22413 whole entry): T1 sequence (whole entry)
Summary of the method: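 Human NPP1 (COS-7 lysate) is tested with pNP-TMP hydrolysis at 37 °C in pH 8.5 Tris buffer, reading p-nitrophenol at […]. Substrate is 25, 50 and 100 μM, and inhibitor is 0, 25, 50 and 100 μM. Inhibition type, Ki and Ki′ (EIS complex dissociation constant) come from Dixon and Cornish–Bowden plots of three independent experiments.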

Compound	inhibition [1]	inhibition [2]	inhibition [3]	inhibition [4]	fold change (FC) [5]	IC50 [6]	Ki [6]
Nc1ncnc2c1ncn2[C@@H]1O[C@H](COP(=O)(O)CP(=O)(O)OP(O)(O)=S)[C@@H](O)[C@H]1O	Active	Active	16.3%	7%	6.7	–	–
Nc1ncnc2c1ncn2[C@@H]1O[C@H](CO[P@@](O)(=S)OP(=O)(O)CP(=O)(O)O)[C@@H](O)[C@H]1O	Active	Active	12.7%	1.5%	7.4	18.7 µM	1.3 µM
Nc1ncnc2c1ncn2[C@@H]1O[C@H](CO[P@](O)(=S)OP(=O)(O)C(Cl)(Cl)P(=O)(O)O)[C@@H](O)[C@H]1O	Active	Active	11.2%	4.9%	–	0.6 µM	0.685 µM
Nc1ncnc2c1ncn2[C@@H]1O[C@H](CO[P@](O)(=S)OP(=O)(O)CP(=O)(O)O)[C@@H](O)[C@H]1O	Active	Active	15.4%	0.5%	–	16.3 µM	4.5 µM
Nc1ncnc2c1ncn2[C@@H]1O[C@H](CO[P@@](O)(=S)OP(=O)(O)C(Cl)(Cl)P(=O)(O)O)[C@@H](O)[C@H]1O	Active	Active	9.9%	0.5%	2.2	31.2 µM	15.2 µM
